Results: ChEMBL document CHEMBL3421565, “β-D-2'-C-Methyl-2,6-diaminopurine Ribonucleoside Phosphoramidates are Potent and Selective Inhibitors of Hepatitis C Virus (HCV) and Are Bioconverted Intracellularly to Bioactive 2,6-Diaminopurine and Guanosine 5'-Triphosphate Forms” (J Med Chem, 2015)

Assays:
[1] = system: Hepatitis C virus; assay: Antiviral activity against HCV infected in human HuH7 cells assessed as reduction in replicon RNA levels incubated for 5 days by RT-PCR assay; assay type: functional, organism-based, Hepacivirus hominis; conditions: Huh-7, 120 h
How it was run: (§1)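 Huh-7 clone B cells carrying HCV replicon RNA, seeded at 3000 cells/well; compounds added in dose response in triplicate right after seeding. Incubated 5 days at 37 °C, 5% CO₂. Total RNA extracted; replicon RNA and rRNA internal control co-amplified by one-step multiplex real-time RT-PCR. Antiviral effect taken as ΔCt versus no-drug control; cytotoxicity read from rRNA reduction.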

[2] = system: Vero; assay: Cytotoxicity against African green monkey Vero cells assessed as reduction in cell viability incubated for 5 days by Cell-titer 96 aqueous one solution cell proliferation assay; assay type: cell-based; conditions: chlorocebus sabaeus, vero, 120 h
[3] = Toxicity in human PC3 cells assessed as effect on GAPDH levels at 100 uM; assay type: cell-based; conditions: pc-3, 100 µM
[4] = Toxicity in human PC3 cells assessed as effect on thymidine uptake at 100 uM; assay type: cell-based; conditions: pc-3, 100 µM
[5] = system: HepG2; assay: Mitochondrial toxicity in human HepG2 cells assessed as effect on mitochondrial cytochrome c oxidase subunit 2 DNA level incubated for 14 days by real-time PCR method; assay type: cell-based; conditions: hepg2, 336 h
How it was run: (§2)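 HepG2 cells in DMEM with 4.5 g/L glucose and 10% heat-inactivated FBS, seeded at 5000 cells/well on collagen; compounds added 1 day later at final 1–50 μM. Medium and compound renewed every 3–4 days for 14 days; duplicates in two independent experiments. COXII mtDNA and nuclear β-actin DNA measured by real-time PCR, normalised to untreated control; IC₅₀ calculated.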

[6] = system: HepG2; assay: Mitochondrial toxicity in human HepG2 cells assessed as effect on nuclear beta-actin DNA level incubated for 14 days by real-time PCR method; assay type: cell-based; conditions: hepg2, 336 h; how it was run: as §2
[7] = system: HepG2; assay: Mitochondrial toxicity in human HepG2 cells assessed as induction of lactic acid levels at 1 uM incubated for 14 days; assay type: cell-based; conditions: hepg2, 336 h
How it was run: (§3)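 After 14 days of HepG2 exposure to compound (same culture regimen as the mtDNA assay), lactic acid in culture supernatant quantified with a D-/L-lactic acid kit by absorbance. Results expressed as % lactic acid over % nuclear DNA (β-actin control); mean of triplicates from a single plate.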

[8] = system: HepG2; assay: Mitochondrial toxicity in human HepG2 cells assessed as induction of lactic acid levels at 10 uM incubated for 14 days; assay type: cell-based; conditions: hepg2, 336 h; how it was run: as §3
[9] = system: HepG2; assay: Mitochondrial toxicity in human HepG2 cells assessed as induction of lactic acid levels at 50 uM incubated for 14 days; assay type: cell-based; conditions: hepg2, 336 h; how it was run: as §3
[10] = system: Hepatitis C virus; assay: Antiviral activity against HCV genotype 1a infected in human HuH7 cells assessed as reduction in replicon RNA levels incubated for 5 days by RT-PCR assay; assay type: functional, cell-based, Hepacivirus hominis; conditions: subtype 1a, Huh-7, 120 h; how it was run: as §1
[11] = system: Hepatitis C virus; assay: Antiviral activity against HCV genotype 1b infected in human HuH7 cells assessed as reduction in replicon RNA levels incubated for 5 days by RT-PCR assay; assay type: functional, cell-based, Hepacivirus hominis; conditions: Huh-7, 120 h; how it was run: as §1
[12] = system: Hepatitis C virus; assay: Antiviral activity against HCV genotype 2a infected in human HuH7 cells assessed as reduction in replicon RNA levels incubated for 5 days by RT-PCR assay; assay type: functional, cell-based, Hepacivirus hominis; conditions: Huh-7, 120 h; how it was run: as §1
[13] = system: Hepatitis C virus; assay: Antiviral activity against HCV genotype 2b chimera with HCV genotype 1b Con1 backbone containing HCV genotype 2b NS5B gene infected in human HuH7 cells assessed as reduction in replicon RNA levels incubated for 5 days by RT-PCR assay; assay type: functional, cell-based, Hepacivirus hominis; conditions: Huh-7, 120 h; how it was run: as §1
[14] = system: Hepatitis C virus; assay: Antiviral activity against HCV genotype 3a chimera with HCV genotype 1b Con1 backbone containing HCV genotype 3a NS5B gene infected in human HuH7 cells assessed as reduction in replicon RNA levels incubated for 5 days by RT-PCR assay; assay type: functional, cell-based, Hepacivirus hominis; conditions: Huh-7, 120 h; how it was run: as §1
[15] = system: Hepatitis C virus; assay: Antiviral activity against HCV genotype 4a chimera with HCV genotype 1b Con1 backbone containing HCV genotype 4a NS5B gene infected in human HuH7 cells assessed as reduction in replicon RNA levels incubated for 5 days by RT-PCR assay; assay type: functional, cell-based, Hepacivirus hominis; conditions: Huh-7, 120 h; how it was run: as §1
[16] = system: Hepatitis C virus; assay: Antiviral activity against HCV genotype 5a chimera with HCV genotype 1b Con1 backbone containing HCV genotype 5a NS5B gene infected in human HuH7 cells assessed as reduction in replicon RNA levels incubated for 5 days by RT-PCR assay; assay type: functional, cell-based, Hepacivirus hominis; conditions: Huh-7, 120 h; how it was run: as §1
[17] = system: Hepatitis C virus; assay: Antiviral activity against HCV genotype 1b containing NS5A Y93H mutant infected in human HuH7 cells assessed as reduction in replicon RNA levels incubated for 5 days by RT-PCR assay; assay type: functional, cell-based, Hepacivirus hominis; conditions: Huh-7, 120 h; how it was run: as §1
[18] = system: Hepatitis C virus; assay: Antiviral activity against HCV genotype 1b containing NS3 R155K mutant infected in human HuH7 cells assessed as reduction in replicon RNA levels incubated for 5 days by RT-PCR assay; assay type: functional, cell-based, Hepacivirus hominis; conditions: Huh-7, 120 h; how it was run: as §1
[19] = system: Hepatitis C virus; assay: Antiviral activity against HCV genotype 1b containing NS5B S282T mutant infected in human HuH7 cells assessed as reduction in replicon RNA levels incubated for 5 days by RT-PCR assay; assay type: functional, cell-based, Hepacivirus hominis; conditions: Huh-7, 120 h; how it was run: as §1
[20] = system: Hepatitis C virus; assay: Antiviral activity against HCV genotype 1b containing NS5B C316Y mutant infected in human HuH7 cells assessed as reduction in replicon RNA levels incubated for 5 days by RT-PCR assay; assay type: functional, cell-based, Hepacivirus hominis; conditions: Huh-7, 120 h; how it was run: as §1
[21] = system: Hepatitis C virus; assay: Antiviral activity against HCV genotype 1b containing NS5B C445F mutant infected in human HuH7 cells assessed as reduction in replicon RNA levels incubated for 5 days by RT-PCR assay; assay type: functional, cell-based, Hepacivirus hominis; conditions: Huh-7, 120 h; how it was run: as §1
[22] = system: Hepatitis C virus; assay: Antiviral activity against HCV genotype 1b containing NS5B M414I mutant infected in human HuH7 cells assessed as reduction in replicon RNA levels incubated for 5 days by RT-PCR assay; assay type: functional, cell-based, Hepacivirus hominis; conditions: Huh-7, 120 h; how it was run: as §1
[23] = system: Hepatitis C virus; assay: Antiviral activity against HCV genotype 1b containing NS5B P495A mutant infected in human HuH7 cells assessed as reduction in replicon RNA levels incubated for 5 days by RT-PCR assay; assay type: functional, cell-based, Hepacivirus hominis; conditions: Huh-7, 120 h; how it was run: as §1
[24] = Drug metabolism in human HuH7 cells assessed as 2'-C-Me-DAPN-TP level per million cells at 50 uM incubated for 4 hrs at 37 degC by LC-MS/MS method; assay type: ADME, cell-based; conditions: huh-7, 4 h
How it was run: (§4)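 Huh-7 cells (after attachment) or freshly plated primary human hepatocytes (after overnight acclimatation), 1 × 10⁶ cells/well, exposed to 50 μM compound for 4 h at 37 °C. Cells washed twice with ice-cold PBS and extracted overnight at −20 °C in 70% methanol containing 20 nM ddATP. Mono-, di- and triphosphates quantified by LC–MS/MS as pmol/10⁶ cells; three replicates.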

[25] = Drug metabolism in human HuH7 cells assessed as 2'-C-Me-DAPN-TP level per million cells at 50 uM incubated for 4 hrs at 37 degC by LC-MS/MS method relative to DAPN; assay type: ADME, cell-based; conditions: huh-7, 4 h; how it was run: as §4
[26] = Drug metabolism in human primary hepatocytes assessed as 2'-C-Me-DAPN-TP level at 50 uM incubated for 4 hrs at 37 degC by LC-MS/MS method; assay type: ADME, cell-based, Hepatocyte; how it was run: as §4

Compound: CCOC(=O)CCc1ccccc1O[P@@](=O)(N[C@@H](C)C(=O)OCC)OC[C@H]1O[C@@H](n2cnc3c(N)nc(N)nc32)[C@](C)(O)[C@H]1O
- EC50 [1]: 200 nM
- EC90 [1]: 700 nM
- CC50 [2]: > 100000 nM
- Activity [3]: Non-toxic
- Activity [4]: Non-toxic
- CC50 [5]: > 50000 nM
- CC50 [6]: > 50000 nM
- Activity [7]: 150%
- Activity [8]: 120%
- Activity [9]: 110%
- EC50 [10]: 350 nM
- EC90 [10]: 740 nM
- EC50 [11]: 260 nM
- EC90 [11]: 390 nM
- EC50 [12]: 260 nM
- EC90 [12]: 700 nM
- EC50 [13]: 290 nM
- EC90 [13]: 420 nM
- EC50 [14]: 230 nM
- EC90 [14]: 390 nM
- EC50 [15]: 390 nM
- EC90 [15]: 890 nM
- EC50 [16]: 320 nM
- EC90 [16]: 640 nM
- EC50 [17]: 300 nM
- EC90 [17]: 3000 nM
- EC50 [18]: 320 nM
- EC90 [18]: 1300 nM
- EC50 [19]: 100 nM
- EC90 [19]: 230 nM
- EC50 [20]: 270 nM
- EC90 [20]: 770 nM
- EC50 [21]: 120 nM
- EC90 [21]: 250 nM
- EC50 [22]: 280 nM
- EC90 [22]: 1100 nM
- EC50 [23]: 80 nM
- EC90 [23]: 140 nM
- Drug metabolism [24]: 9.9 pmol
- fold change (FC) [25]: 13
- fold change (FC) [26]: 7
